Source: ChEMBL document CHEMBL4765233, “From Lead to Drug Candidate: Optimization of 3-(Phenylethynyl)-1H-pyrazolo[3,4-d]pyrimidin-4-amine Derivatives as Agents for the Treatment of Triple Negative Breast Cancer” (J Med Chem, 2016)
Active and inactive are the calls of the source. No cut-off for these calls is given here.

Key:
MDA-MB-231 [1] = assay: Antiproliferative activity against human MDA-MB-231 cells assessed as reduction in cell viability incubated for 72 hrs by MTT assay; type: functional, cell-based; conditions: MDA-MB-231, 72 h
In short: (§1)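 MTT viability assay. ATCC cell lines were grown in designated medium with 10% FBS at 37 °C, 5% CO2. Cells seeded at 1500−30000 per well and incubated 24 h, then exposed to compound (0−10 μg/mL) for 72 h. MTT added for 2−4 h. Formazan dissolved in DMSO (adherent) or acidified SDS overnight (suspension), absorbance read at 570 nm. Triplicates; IC50 calculated.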

MDA-MB-435 [2] = assay: Antiproliferative activity against human MDA-MB-435 cells assessed as reduction in cell viability incubated for 72 hrs by MTT assay; type: functional, cell-based; conditions: MDA-MB-435, 72 h; in short: as §1
HepG2 = assay: Antiproliferative activity against human HepG2 cells assessed as reduction in cell viability incubated for 72 hrs by MTT assay; type: ADME, cell-based; conditions: HepG2, 72 h
MDA-MB-231 [3] = assay: Antitumor activity against human MDA-MB-231 cells xenografted in SCID mouse assessed as tumor growth inhibition at 40 mg/kg, po qd for 21 days and measured every 3 days; type: functional; conditions: dose 40.0 mg/kg/day, time 21.0 day
In short: (§2)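 SCID mice (5−6 weeks) injected subcutaneously with 100 μL of cells at 5 × 10^7/mL. At 150−200 mm3 mice randomized, 6 per group. Oral compounds given in water with 25% PEG400 plus 5% DMSO; paclitaxel given 10 mg/kg/week iv. Tumor volume a×b²/2 and body weight measured every 3 days. Inhibition rate (c−d)/c×100% against vehicle control.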

[4] = Toxicity in SCID mouse xenografted with MDA-MB-231 cells assessed as change in body weight at 40 mg/kg, po qd for 21 days and measured every 3 days; type: organism-based; conditions: in vivo, 504 h, dose 40 mg/kg/day, time 21 day
In short: (§3)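 Exponential-phase cells washed and injected subcutaneously (5 × 10^6 cells in 100 μL) into 5–6-week SCID mice. At 150–200 mm3, mice randomised to groups of 6. Oral dosing daily in water with 25% PEG400 and 5% DMSO; paclitaxel 10 mg/kg weekly by tail vein. Body weight measured every 3 days and side effects checked daily.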

MDA-MB-231 [5] = assay: Inhibition of colony formation in human MDA-MB-231 cells at 0.1 uM treated for 12 days by crystal violet staining based visual analysis; type: functional, cell-based; conditions: time 12.0 day
In short: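 MDA-MB-231 cells seeded at 5000 per well in six-well plates and treated the next day, with drug-containing medium replaced every 4 days. After 12 days, colonies fixed with methanol and stained with crystal violet, then photographed.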

MDA-MB-231 [6] = assay: Induction of apoptosis in human MDA-MB-231 cells assessed as necrotic cells at 0.1 uM incubated for 24 hrs by annexin V-FITC and propidium iodide staining based flow cytometry analysis (reference value: 0.2 %); type: functional
MDA-MB-231 [7] = assay: Induction of apoptosis in human MDA-MB-231 cells assessed as late apoptotic cells at 0.1 uM incubated for 24 hrs by annexin V-FITC and propidium iodide staining based flow cytometry analysis (reference value: 0.85 %); type: functional
MDA-MB-231 [8] = assay: Induction of apoptosis in human MDA-MB-231 cells assessed as live cells at 0.1 uM incubated for 24 hrs by annexin V-FITC and propidium iodide staining based flow cytometry analysis (reference value: 96.95 %); type: functional
MDA-MB-231 [9] = assay: Induction of apoptosis in human MDA-MB-231 cells assessed as early apoptotic cells at 0.1 uM incubated for 24 hrs by annexin V-FITC and propidium iodide staining based flow cytometry analysis (reference value: 2 %); type: functional
MDA-MB-231 [10] = assay: Antimigratory activity against human MDA-MB-231 cells assessed as inhibition of cell migration at 0.3 uM incubated for 20 hrs by wound healing assay; type: functional, cell-based
In short: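 MDA-MB-231 monolayer grown to confluence, scratched with a sterile pipet tip, rinsed with physiological saline, then given DMEM containing vehicle or compound. Wound imaged after 20 h to assess migration.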

MDA-MB-231 [11] = assay: Increase in cleaved caspase-3 level in human MDA-MB-231 cells at 0.03 to 0.3 uM incubated for 20 hrs by Western blot analysis; type: functional, cell-based; conditions: dose 0.03-0.3 µM
In short: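 MDA-MB-231 cells given a concentration series for 20 h at 37 °C. Cells lysed in RIPA with protease cocktail, cleared at 12000 rpm, 4 °C. Protein quantified by Bradford, equal amounts run on SDS-PAGE, transferred to PVDF and immunoblotted.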

MDA-MB-231 [12] = assay: Inhibition of MEK phosphorylation in human MDA-MB-231 cells at 0.03 to 0.3 uM incubated for 20 hrs by Western blot analysis; type: cell-based; conditions: dose 0.03-0.3 µM
In short: (§4)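 MDA-MB-231 cells treated with a series of concentrations for 20 h at 37 °C. Cells washed with ice-cold saline and lysed in RIPA buffer with protease cocktail. Lysates cleared at 12000 rpm for 10 min at 4 °C and protein quantified by Bradford. Equal protein separated by SDS-PAGE, transferred to PVDF and probed with antibodies.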

MDA-MB-435 [13] = assay: Antitumor activity against human MDA-MB-435 cells xenografted in SCID mouse assessed as tumor growth inhibition at 40 mg/kg, po QD for 21 days and measured every 3 days; type: functional; conditions: dose 40.0 mg/kg/day, time 21.0 day; in short: as §2
MDA-MB-231 [14] = assay: Inhibition of ERK phosphorylation in human MDA-MB-231 cells at 0.03 to 0.3 uM incubated for 20 hrs by Western blot analysis; type: cell-based; conditions: dose 0.03-0.3 µM; in short: as §4
MDA-MB-231 [15] = assay: Inhibition of Fra1 phosphorylation in human MDA-MB-231 cells at 0.03 to 0.3 uM incubated for 20 hrs by Western blot analysis; type: functional, cell-based; conditions: dose 0.03-0.3 µM; in short: as §4
MDA-MB-231 [16] = assay: Inhibition of Fra1 expression in human MDA-MB-231 cells at 0.03 to 0.3 uM incubated for 20 hrs by Western blot analysis; type: functional, cell-based; conditions: dose 0.03-0.3 µM; in short: as §4
[17] = Acute toxicity in Sprague-Dawley rat assessed as histopathological changes in heart at 100 mg/kg, po administered as single dose measured after 24 hrs by H and E staining based light microscope analysis; type: organism-based; conditions: in vivo
In short: (§5)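 Sprague-Dawley rats received a single oral dose of 100 mg/kg in sterile water with 25% (v/v) PEG400 plus 5% DMSO. Organs were examined by histology and immunohistochemistry for pathological changes. Behaviour and side effects were checked daily.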

[18] = Acute toxicity in Sprague-Dawley rat assessed as histopathological changes in liver at 100 mg/kg, po administered as single dose measured after 24 hrs by H and E staining based light microscope analysis; type: organism-based; conditions: in vivo; in short: as §5
[19] = Acute toxicity in Sprague-Dawley rat assessed as histopathological changes in spleen at 100 mg/kg, po administered as single dose measured after 24 hrs by H and E staining based light microscope analysis; type: organism-based; conditions: in vivo; in short: as §5
[20] = Acute toxicity in Sprague-Dawley rat assessed as histopathological changes in lungs at 100 mg/kg, po administered as single dose measured after 24 hrs by H and E staining based light microscope analysis; type: organism-based; conditions: in vivo; in short: as §5
[21] = Acute toxicity in Sprague-Dawley rat assessed as histopathological changes in kidney at 100 mg/kg, po administered as single dose measured after 24 hrs by H and E staining based light microscope analysis; type: organism-based; conditions: in vivo; in short: as §5
MDA-MB-231 [22] = assay: Antitumor activity against human MDA-MB-231 cells xenografted in SCID mouse assessed as tumor growth inhibition at 10 mg/kg, iv administered weekly for 21 days and measured every 3 days; type: functional, organism-based; conditions: time 21.0 day; in short: as §2
[23] = Toxicity against SCID mouse xenografted with human MDA-MB-231 cells assessed as change in body weight at 10 mg/kg, iv administered weekly for 21 days and measured every 3 days; type: organism-based; conditions: in vivo, 504 h, time 21 day; in short: as §3
[24] = Toxicity against SCID mouse xenografted with human MDA-MB-435 cells assessed as change in body weight at 10 mg/kg, iv administered weekly for 21 days and measured every 3 days; type: organism-based; conditions: in vivo, 504 h, time 21 day; in short: as §3
[25] = test system: MDA-MB-435 (Homo sapiens); assay: Antitumor activity against human MDA-MB-435 cells xenografted in SCID mouse assessed as tumor growth inhibition at 10 mg/kg, iv administered weekly for 21 days and measured every 3 days; conditions: time 21.0 day
[26] = Toxicity in SCID mouse xenografted with MDA-MB-231 cells assessed as change in body weight at 20 mg/kg, po qd for 15 days and measured every 3 days; type: organism-based; conditions: in vivo, 360 h, dose 20 mg/kg/day, time 15 day
MDA-MB-231 [27] = assay: Antitumor activity against human MDA-MB-231 cells xenografted in SCID mouse assessed as tumor growth inhibition at 40 mg/kg, po qd for 15 days and measured every 3 days; type: functional; conditions: MDA-MB-231, po, 360 h, time 15 day; in short: as §2
[28] = Toxicity in SCID mouse xenografted with MDA-MB-231 cells assessed as change in body weight at 40 mg/kg, po qd for 15 days and measured every 3 days; type: organism-based; conditions: in vivo, 360 h, dose 40 mg/kg/day, time 15 day
[29] = Toxicity in SCID mouse xenografted with MDA-MB-231 cells assessed as animal death at 40 mg/kg, po qd for 15 days; type: organism-based; conditions: in vivo, dose 40 mg/kg/day, time 15 day, read-out: Activity
MDA-MB-231 [30] = assay: Antitumor activity against human MDA-MB-231 cells xenografted in SCID mouse assessed as tumor growth inhibition at 20 mg/kg, po qd for 15 days and measured every 3 days; conditions: MDA-MB-231, po, 360 h, read-out: INH
[31] = Toxicity in SCID mouse xenografted with MDA-MB-231 cells assessed as animal death at 20 mg/kg, po qd for 15 days; type: organism-based; conditions: in vivo, dose 20 mg/kg/day, time 15 day, read-out: Activity
[32] = Half-life in Sprague-Dawley rat at 10 mg/kg, po administered via gavage by LC-MS analysis; type: ADME, organism-based; conditions: in vivo
[33] = AUC (0 to t) in Sprague-Dawley rat at 10 mg/kg, po administered via gavage by LC-MS analysis; type: ADME, organism-based; set-up: dose 10 mg/kg; conditions: in vivo
[34] = AUC (0 to infinity) in Sprague-Dawley rat at 10 mg/kg, po administered via gavage by LC-MS analysis; type: ADME, organism-based; set-up: time infinity, route oral, dose 10 mg/kg; conditions: in vivo
[35] = Tmax in Sprague-Dawley rat at 10 mg/kg, po administered via gavage by LC-MS analysis; type: ADME, organism-based; conditions: in vivo
[36] = Cmax in Sprague-Dawley rat at 10 mg/kg, po administered via gavage by LC-MS analysis; type: ADME, organism-based; set-up: route oral, dose 10 mg/kg; conditions: in vivo

Cc1nc(Nc2ncc(C(=O)Nc3c(C)cccc3Cl)s2)cc(N2CCN(CCO)CC2)n1.O [DASATINIB]
IC50 (MDA-MB-231 [1]): 0.112 µM | IC50 (MDA-MB-435 [2]): 5.15 µM | IC50 (HepG2): 7.5 µM | Activity (MDA-MB-231 [3]): Active | Activity [4]: Non-Toxic | inhibition (MDA-MB-231 [5]): Active | Activity (MDA-MB-231 [6]): 0.34% | Activity (MDA-MB-231 [7]): 2.45% | Activity (MDA-MB-231 [8]): 92.97% | Activity (MDA-MB-231 [9]): 4.24% | Activity (MDA-MB-231 [10]): Active | Activity (MDA-MB-231 [11]): Active | inhibition (MDA-MB-231 [12]): Active | inhibition (MDA-MB-435 [13]): Active | inhibition (MDA-MB-231 [14]): Active | inhibition (MDA-MB-231 [15]): Active | inhibition (MDA-MB-231 [16]): Active

CCn1nc(C#Cc2cc(C(=O)Nc3ccc(CN4CCN(C)CC4)c(C(F)(F)F)c3)ccc2C)c2c(N)ncnc21
Activity [17]: Toxic | Activity [18]: Toxic | Activity [19]: Toxic | Activity [20]: Toxic | Activity [21]: Toxic

CC(=O)O[C@H]1C(=O)[C@@]2(C)[C@H]([C@H](OC(=O)c3ccccc3)[C@]3(O)C[C@H](OC(=O)[C@H](O)[C@@H](NC(=O)c4ccccc4)c4ccccc4)C(C)=C1C3(C)C)[C@]1(OC(C)=O)CO[C@@H]1C[C@@H]2O [PACLITAXEL]
Activity (MDA-MB-231 [22]): Active | Activity [23]: Non-Toxic | Activity [24]: Non-Toxic | Activity [25]: Active

Cc1ccc(NC(=O)c2cccc(C(F)(F)F)c2)cc1C#Cc1nn([C@H]2CC[C@H](O)CC2)c2ncnc(N)c12
Activity [26]: 3.5% | inhibition in vivo at 40 mg/kg/day (MDA-MB-231 [27]): 89.1% | Activity [28]: 3.1% | mortality at 360 h [29]: 0% | inhibition in vivo at 20 mg/kg/day (MDA-MB-231 [30]): 79.6% | mortality at 360 h [31]: 0% | half-life [32]: 4.7 h | AUC(0-t) [33]: 960 ng·h/mL | AUC(0-inf) [34]: 976 ng·h/mL | Tmax [35]: 6 h | Cmax [36]: 128 ng/mL

Cc1ccc(NC(=O)c2cccc(C(F)(F)F)c2)cc1C#Cc1nn([C@H]2CC[C@@H](O)CC2)c2ncnc(N)c12
Activity [26]: -2% | IC50 (HepG2): 7.9 µM | inhibition in vivo at 20 mg/kg/day (MDA-MB-231 [30]): 70.2% | mortality at 360 h [31]: 0%
